Consider six compounds from ChEMBL document CHEMBL1151693, “Design, synthesis, and pharmacological evaluation of N-bicyclo-5-chloro-1H-indole-2-carboxamide derivatives as potent glycogen phosphorylase inhibitors” (Bioorg Med Chem, 2008).

Data set [1] deals with T1, Glycogen phosphorylase, liver form (Homo sapiens, UniProt P06737).
T1 sequence (P06737 whole entry): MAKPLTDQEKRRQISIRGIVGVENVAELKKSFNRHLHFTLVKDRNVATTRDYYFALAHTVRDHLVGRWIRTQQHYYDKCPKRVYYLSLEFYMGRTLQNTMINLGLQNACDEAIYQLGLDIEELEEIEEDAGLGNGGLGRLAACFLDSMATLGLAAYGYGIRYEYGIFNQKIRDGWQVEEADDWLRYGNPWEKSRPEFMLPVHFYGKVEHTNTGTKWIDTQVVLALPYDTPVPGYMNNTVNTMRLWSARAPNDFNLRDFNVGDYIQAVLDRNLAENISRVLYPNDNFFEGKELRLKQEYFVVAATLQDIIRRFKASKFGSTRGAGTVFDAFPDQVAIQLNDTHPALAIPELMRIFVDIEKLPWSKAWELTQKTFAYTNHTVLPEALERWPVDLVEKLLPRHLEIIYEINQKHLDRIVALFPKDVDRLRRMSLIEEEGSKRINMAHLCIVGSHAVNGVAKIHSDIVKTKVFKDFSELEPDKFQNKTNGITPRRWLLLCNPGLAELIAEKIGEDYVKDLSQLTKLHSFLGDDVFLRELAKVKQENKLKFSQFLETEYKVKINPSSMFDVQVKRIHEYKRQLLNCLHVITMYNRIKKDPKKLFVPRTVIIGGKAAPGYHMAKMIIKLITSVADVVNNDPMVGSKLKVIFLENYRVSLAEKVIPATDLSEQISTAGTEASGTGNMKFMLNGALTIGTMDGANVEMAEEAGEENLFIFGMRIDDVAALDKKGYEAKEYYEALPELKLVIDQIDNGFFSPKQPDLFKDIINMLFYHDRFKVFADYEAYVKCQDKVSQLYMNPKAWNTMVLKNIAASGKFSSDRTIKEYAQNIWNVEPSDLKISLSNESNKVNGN
The data set can be described thus: Inhibition of active form of human liver glycogen phosphorylase.

The test system of the next data set is Hepatocyte. The data set can be described thus: Inhibition of glucagon-induced glucose output in cultured rat primary hepatocytes. The class given is functional, cell-based.
Data set [2] concerns Mus musculus. The data set can be described thus: Hypoglycemic activity in db/db mouse assessed as reduction of plasma glucose at 3 mg/kg, po after 2 hrs relative to control. It is filed as functional. Details: scale not given: the % may be the effect or the level left. A digest of the protocol: (§1)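 Diabetic db/db mice were dosed orally. Plasma glucose was measured 2 h post-dose in drug-treated and vehicle-treated control animals. Activity is the percent decrease in plasma glucose versus the vehicle controls. Significance versus control was tested by Dunnett's test or Student's t-test.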

Data set [3] concerns Mus musculus. Nature of the data set: Hypoglycemic activity in db/db mouse assessed as reduction of plasma glucose at 10 mg/kg, po after 2 hrs relative to control. The class given is functional. More on the design: scale not given: the % may be the effect or the level left. A digest of the protocol: as §1
Data set [4] is described as follows: AUC (0 to infinity) in Sprague-Dawley rat at 1 mg/kg, iv. More on the design: time infinity, dose 1 mg/kg, route intravenous. To be noted: plasma. The class given is ADME, organism-based. A digest of the protocol:
(§2)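 Pharmacokinetics were determined in male SD rats after intravenous or oral administration.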

Data set [5] in a line: Half life in Sprague-Dawley rat at 1 mg/kg, iv. It is filed as ADME, organism-based. Details: dose 1 mg/kg, route intravenous. To be noted: in vivo. A digest of the protocol:
as §2

Data set [6] is described as follows: AUC (0 to infinity) in Sprague-Dawley rat at 3 mg/kg, po. To be noted: plasma. It is filed as ADME, organism-based. Details: time infinity, dose 3 mg/kg, route oral. A digest of the protocol:
as §2

The nature of data set [7]: Cmax in Sprague-Dawley rat at 3 mg/kg, po. The class given is ADME, organism-based. More on the design: dose 3 mg/kg, route oral. The settings on record: in vivo. Summed up:
as §2

Data set [8] in a line: Tmax in Sprague-Dawley rat at 3 mg/kg, po. It is filed as ADME, organism-based. Details: dose 3 mg/kg, route oral. To be noted: in vivo. A digest of the protocol: as §2
The nature of data set [9]: Oral bioavailability in Sprague-Dawley rat at 3 mg/kg. The class given is ADME, organism-based. To be noted: in vivo. A digest of the protocol: as §2
Data set [10] is described as follows: Total clearance in Sprague-Dawley rat at 1 mg/kg, iv. It is filed as ADME, organism-based. The settings on record: in vivo. More on the design: dose 1 mg/kg, route intravenous. Summed up: as §2
Data set [11] in a line: Volume of distribution in Sprague-Dawley rat at 1 mg/kg, iv. It is filed as ADME, organism-based. More on the design: dose 1 mg/kg, route intravenous. The settings on record: in vivo. A digest of the protocol: as §2
Data set [12] has as its system Mus musculus. The data set can be described thus: Hypoglycemic activity in db/db mouse assessed as reduction of plasma glucose at 30 mg/kg, po after 2 hrs relative to control. The class given is functional. Details: scale not given: the % may be the effect or the level left. A digest of the protocol:
as §1

Where only a bound is given, the exact number is not on record here.

Usually IC50 stands for the concentration that inhibits the measured activity by half. As a reminder, the AUC(0-inf) is total exposure, with the tail of the curve extrapolated. The term half-life denotes the time needed for the level to fall by half in the phase considered. As usually defined, the Cmax is the maximum level reached in the sampled fluid or tissue. The term Tmax denotes the time from dosing to the highest level. One may read the bioavailability as dose-corrected exposure relative to a reference, in per cent. A word on the clearance: it is a measure of how efficiently the substance is removed, as volume per time. In general, Vd refers to a proportionality between amount in the body and measured concentration, not a real space.

Regarding `O=C(Nc1c(F)cc2c(c1F)CCC(F)(F)[C@@H]2O)c1cc2cc(Cl)ccc2[nH]1`, the 50% inhibitory concentration (IC50) in data set [1] is 0.02 µM; in the data set on Hepatocyte, 0.69 µM. Further, the Activity with Mus musculus [2] came to 14%; in the data set on Mus musculus [3] it was 26%. Also, the figures for the area under the curve AUC(0-inf) in data set [4] and in data set [6] were 930 ng·h/mL and 2780 ng·h/mL, respectively. The half-life in [5] is 12 h. This compound came in with a Cmax in [7] of 785 ng/mL. In addition, the Tmax in data set [8] came out at 0.5 h. Moreover, in data set [9], the bioavailability was determined as 100%. In data set [10], this compound showed a clearance of 17.9 mL/min/kg. For the same compound, the volume of distribution (Vd) in [11] worked out at 18.1 L/kg.

On to `O=C(N[C@@H](Cc1ccc(F)cc1)C(=O)N1CCC(O)CC1)c1cc2cc(Cl)ccc2[nH]1`, for which the Activity in the data set with Mus musculus [12] is 24%.

For the compound `CC1(C)CCc2cc(NC(=O)c3cc4cc(Cl)ccc4[nH]3)ccc2C1O` (configuration not stated), the half-inhibitory concentration (IC50) in data set [1] is > 10 µM.

In turn, `O=C(Nc1ccc2c(c1F)CCC(F)(F)C2O)c1cc2cc(Cl)ccc2[nH]1` (configuration not stated) gave an IC50 in data set [1] of 0.048 µM.

Consider `O=C(Nc1c(F)cc2c(c1F)CCC(F)(F)[C@H]2O)c1cc2cc(Cl)ccc2[nH]1`, for which the IC50 in data set [1] was 0.16 µM.

On to `O=C(Nc1c(F)cc2c(c1F)CCC(F)(F)C2O)c1cc2cc(Cl)ccc2[nH]1` (configuration not stated), for which the IC50 in [1] was 0.036 µM.
